Published values of several laboratories.
Cell line: HeLa
Read-out: cell growth or viability

Compound | assay | conditions | IC50
CC[C@@]1(OC(=O)Cc2c(C)n(C(=O)c3ccc(Cl)cc3)c3ccc(OC)cc23)C(=O)OCc2c1cc1n(c2=O)Cc2cc3cc4c(cc3nc2-1)OCO4 | MTT |  | 0.306 µM
Nc1cc(Cl)c(Cl)cc1N |  | 72 h | 50 µM
[Cl-].[Cl-].[Co+2] | MTT | 48 h | > 150 µM
CC[C@@]1(OC(=O)C(C)c2cccc(C(=O)c3ccccc3)c2)C(=O)OCc2c1cc1n(c2=O)Cc2cc3cc4c(cc3nc2-1)OCO4 (stereo partly shown) | MTT |  | 0.27 µM
N#Cc1ccc(NC(=S)NN)cc1 |  | 72 h | 11 µg/mL
COc1cc(C(=O)c2cc3c(-c4ccccc4)c(O)ccc3o2)cc(OC)c1OC |  |  | 31 µM
O=C(Cc1ccc2ccccc2c1)N[C@H](Cc1ccccc1)C(=O)N[C@@H](Cc1ccccc1)C(=O)N[C@@H](Cc1ccc(OP(=O)(O)O)cc1)C(=O)O | MTT | 48 h | > 500 µM
CSc1ccc(NC(=S)NN)cc1 |  | 72 h | 18 µg/mL
CC(C)[C@]12O[C@H]1[C@@H]1O[C@]13[C@]1(O[C@H]1C[C@H]1C4=C(CC[C@@]13C)C(=O)OC4)[C@@H]2O | thymidine uptake | 3 h | 0.041 µM
CC[C@@]1(OC(=O)[C@@H](N)C(C)C)C(=O)OCc2c1cc1n(c2=O)Cc2cc3cc4c(cc3nc2-1)OCO4 | MTT |  | 0.114 µM
C[C@]12C=CC(=O)C[C@@H]1CC[C@@H]1[C@@H]2C(=O)C[C@@]2(C)[C@H]1CC[C@]2(C)O | MTT | 24 h | 19.2 µM
N.N.[Cl][Pt][Cl] |  | 72 h | 0.22 µg/mL
COc1c2c(cc3c1OCO3)[C@]13C=C[C@H](OC)C[C@@H]1[N@](C2)C[C@H]3OC(=O)c1ccc2ccccc2c1 | WST-1 | 48 h | > 10 µM
CC[C@@]1(OC(=O)C(C)c2ccc(CC(C)C)cc2)C(=O)OCc2c1cc1n(c2=O)Cc2cc3cc4c(cc3nc2-1)OCO4 (stereo partly shown) | MTT |  | > 5 µM
Nc1cc(Br)c(Br)cc1N |  | 72 h | 20 µM
CC[C@@]1(OC(=O)[C@@H](N)Cc2ccccc2)C(=O)OCc2c1cc1n(c2=O)Cc2cc3cc4c(cc3nc2-1)OCO4 | MTT |  | 0.064 µM
COc1c2c(cc3c1OCO3)[C@]13C=C[C@H](OC)C[C@@H]1[N@](C2)C[C@H]3OC(=O)c1ccco1 | WST-1 | 48 h | > 10 µM
CC[C@@]1(OC(=O)CN)C(=O)OCc2c1cc1n(c2=O)Cc2cc3cc4c(cc3nc2-1)OCO4 | MTT |  | 0.042 µM
COc1ccc(C=NNC(=S)Nc2ccc(C#N)cc2)cc1 |  | 72 h | 31 µg/mL
